Published values gathered from unrelated publications.
Target: Calcium/calmodulin-dependent protein kinase kinase 2 (CAMKK2, Homo sapiens, UniProt Q96RR4)

With `Cc1ccc(C(=O)Nc2ccc(CN3CCN(C)CC3)c(C(F)(F)F)c2)cc1C#Cc1cnc2cccnn12` the remaining activity was 83% (enzyme activity; inhibitor; 23.5 nM).
For `O=C(Nc1ccc(Oc2ccc(F)cc2)cc1)N1CCc2ncccc2[C@H]1c1ccc(F)cc1`, the remaining binding was 100% (cell-free assay; competition with immobilised ligand; 1 µM).
For `Cc1ccc(NC(=O)c2ccc(C)c(C(F)(F)F)c2)cc1C#Cc1nn(C2CCC(O)CC2)c2ncnc(N)c12` (centres unmarked), the remaining signal was 55% (cell-free assay; 10 µM).
The activity vs control of `COc1cc(/C=C/C(=O)CC(=O)/C=C/c2ccc(O)c(OC)c2)ccc1O` is reported as 44% (enzyme activity; inhibitor; 1 µM).
With `FC(F)(F)Oc1cccc(-c2cnc3ccc(-c4ccncc4)nn23)c1` the activity vs control was 59% (enzyme activity; inhibitor; radiometric; 1 µM).
`CCOCCn1cc(C(=O)Nc2ccc(-n3nc(-c4cccnc4)cc3C(F)(F)F)cn2)ccc1=O` gave a remaining binding of 100% (cell-free assay; competition with immobilised ligand; 1 µM).
The remaining activity of `COc1cc(Nc2cnc(C#N)c(O[C@H](C)CN(C)C)n2)ncc1-c1cnn(C)c1` is reported as 103% (enzyme activity; inhibitor; radiometric; 1 µM).
For `Cn1c2c(Cl)c(Cl)ccc2c2cn[nH]c(=O)c21`, the ΔTm was 0.4 °C (thermal stability; DSF; 10 µM).
For `CN1CCN(c2cnc3c(C4CCN(C(=O)c5ccc(OC(F)(F)F)cc5N)CC4)ncnc3c2)CC1`, the remaining binding was 100% (cell-free assay; competition with immobilised ligand; 1 µM).
`CNC(=O)c1cc(Oc2ccc(NC(=O)Nc3ccc(Cl)c(C(F)(F)F)c3)cc2)ccn1` gave a remaining signal of 103% (cell-free assay; 0.5 µM).
`CCCCNc1ncc2c(-c3ccc(F)cc3)nn(C[C@H]3CC[C@H](N)CC3)c2n1` has an inhibition of 33.4% (target engagement in cells; inhibitor; chemoproteomics; 20 mM).
For `O=C(O)[C@H]1[C@H](Cn2nnc3ccccc3c2=O)CC[C@@H]1C(=O)c1ccc(OCCC2CCOCC2)cc1`, the remaining binding was 90% (cell-free assay; competition with immobilised ligand; 1 µM).
The inhibition of `CS(=O)(=O)Nc1cccc(-c2csc(NC(=O)CSc3nc4nccnc4c(=O)n3CCc3ccccc3)n2)c1` is reported as 4% (enzyme activity; inhibitor; 10 µM).
With `Nc1nc(NC2CCCCC2)sc1C(=O)c1ccccc1` the remaining activity was 63% (enzyme activity; inhibitor; 10 µM).
With `CCC1(CC)NC(=O)c2c(c3ccc(Cl)c(Cl)c3n2C)C1C#N` (centres unmarked) the ΔTm was 0.3 °C (thermal stability; DSF; 10 µM).
`O=C(Nc1cnn(-c2csc(C(=O)NC3COC3)c2)c1)Nc1ccccc1Cl` gave a remaining activity of 91.1% (enzyme activity; inhibitor; 5 µM).
The remaining activity of `CC(C)(C)c1nc(-c2cccc(NS(=O)(=O)c3c(F)cccc3F)c2F)c(-c2ccnc(N)n2)s1` is reported as 113% (enzyme activity; inhibitor; radiometric; 1 µM).
With `COc1cccc2c(NCc3ccccc3)nc(-n3c(N)nc4ccccc43)nc12` the inhibition was -5.8% (target engagement in cells; inhibitor; chemoproteomics; 20 mM).
`O=C(NCc1ncc(C(F)(F)F)cc1Cl)c1ccc2c(c1)C1(CCS(=O)(=O)CC1)[C@H](C1CC1)N2S(=O)(=O)c1ccc(F)cc1` has a remaining binding of 100% (cell-free assay; competition with immobilised ligand; 1 µM).
For `Oc1cccc(-c2nc(N3CCOCC3)c3oc4ncccc4c3n2)c1`, the remaining activity was 114% (enzyme activity; inhibitor; 10 µM).
The remaining binding of `CN(C)c1nccc(-c2cnc3ncccn23)n1` is reported as 100% (binding; 1 µM).
For `CN1CC(Oc2cnc(C#N)cc2-c2ccn3nc(NC(=O)C4CC4)cc3c2)C1`, the inhibition was 5% (enzyme activity; inhibitor; 1 µM).
The remaining signal of `N#CCCc1ccc2c(c1)-c1[nH]c3ccc([N+](=O)[O-])cc3c1CC(=O)N2` is reported as 86.8% (cell-free assay; 0.5 µM).
With `C[C@H](c1ccnc(Nc2nc3ccc(-c4cc(N(C)C)ncn4)cc3[nH]2)c1)N1CCN(C(=O)CC(F)(F)F)CC1` the remaining binding was 77% (cell-free assay; competition with immobilised ligand; 0.1 µM).
`CN1CCC2(CC1)NC(=O)c1c(c3ccc(Cl)c(Cl)c3n1C)C2C#N` (racemic) has a ΔTm of 1 °C (thermal stability; DSF; 10 µM).
The remaining binding of `Cc1c[nH]c2nccc(Oc3c(F)cc(Nc4cc(Cl)nc(N)n4)cc3F)c12` is reported as 98% (cell-free assay; competition with immobilised ligand; 0.1 µM).
With `CS(=O)(=O)CCNCc1ccc(-c2ccc3ncnc(Nc4ccc(OCc5cccc(F)c5)c(Cl)c4)c3c2)o1` the remaining signal was 101% (cell-free assay; 0.5 µM).
The remaining activity of `CC(C)(O)[C@H]1CC[C@H](Nc2ccc3ncc(-c4cccc(C(F)(F)F)c4)n3n2)CC1` is reported as 96.9% (enzyme activity; inhibitor; 1 µM).
With `Cc1noc([C@H]2C[C@@H](c3ccc(C(F)(F)F)cc3)CN(C(=O)N3CCS(=O)(=O)C3)C2)n1` the remaining binding was 100% (cell-free assay; competition with immobilised ligand; 1 µM).
